Laboratory results: ChEMBL document CHEMBL4376838, “Discovery of Novel Celastrol Derivatives as Hsp90-Cdc37 Interaction Disruptors with Antitumor Activity” (J Med Chem, 2019)
Activity calls are given as the source filed them. The calls are words filed in the database; no cut-off is given here.

Test: Binding affinity to GSH in PBS at 100 uM assessed as reduction in absorption at 440 nm incubated up to 30 mins by UV absorption analysis
In short: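 Compound (100 μM) mixed with GSH (100 μM), Cdc37 (1.5 μM) or Hsp90 (1.5 μM) in PBS containing 1% DMSO, incubated at 37 °C for 0, 5, 15 and 30 min. UV spectra scanned 200-500 nm, with absorbance at 440 nm compared against the 0 min value (A/A0). Mean ± SD, n = 3.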

- Activity: Active
SMILES: CC1=C(O)C(=O)C=C2C1=CC=C1[C@@]2(C)CC[C@@]2(C)[C@@H]3C[C@](C)(C(=O)OCCCOC(=O)/C=C(\C#N)c4ccc(F)cc4)CC[C@]3(C)CC[C@]12C
